Assay results taken from ChEMBL document CHEMBL1131590, “Muscarinic agonists with antipsychotic-like activity: structure-activity relationships of 1,2,5-thiadiazole analogues with functional dopamine antagonist activity” (J Med Chem, 1998).
Calls of active or inactive are those of the source. No cut-off for these calls is given here.

Columns and labels:
Mus musculus [1] = experiment: Inhibition of apomorphine-induced climbing following s.c. administration in mice.; type: functional; conditions: sc
How it was run: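 Male Bom:NMRI mice, n=10 per group, received saline or drug sc 50 min before the trial and apomorphine 2 mg/kg sc 20 min before it. Each mouse was placed alone in a cylindrical wire cage, and climbing time over a 60-s trial was recorded automatically. ED50 and 95% confidence limits came from logistic nonlinear regression over 3-4 doses.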

Mus musculus [2] = experiment: Tremor after subcutaneous administration in mice was determined; type: functional; conditions: sc
How it was run: (§1)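 Mice received saline or drug sc. Side effects were scored 30 min after injection on a three-grade scale and expressed as percent of the maximum possible score. ED50 was obtained by graphic interpolation of the dose-response curve.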

Rattus norvegicus [3] = experiment: Conditioned avoidance responding in rat after subcutaneous administration (3 mg/kg); expressed as avoidance response/response failure; type: functional
How it was run: (§2)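 Single-dose screen in rats, given sc at the dose listed in each line. Each session typically ran 50 trials. Percent avoidance responses and percent response failures were recorded.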

Rattus norvegicus [4] = experiment: Inhibition of conditioned avoidance response in rat following s.c. administration.; type: functional; conditions: sc
How it was run: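 Rats were tested sc over a full dose range in the conditioned avoidance model, six rats per point, up to 50 trials per session. ED50 is the dose giving 50% of the drug's maximal effect on avoidance responding.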

Mus musculus [5] = experiment: Salivation after subcutaneous administration in mice; type: functional; conditions: sc; how it was run: as §1
[6] = In vitro inhibition of [3H]Oxo-Mas binding to M2 and M4 receptors in rat brain homogenate.
Rattus norvegicus [7] = experiment: Conditioned avoidance responding in rat after subcutaneous administration (1 mg/kg); expressed as avoidance response/response failure; type: functional; how it was run: as §2
Rattus norvegicus [8] = experiment: Conditioned avoidance responding in rat after subcutaneous administration (0.3 mg/kg); expressed as avoidance response/response failure; 24/63; type: functional, organism-based; how it was run: as §2
Rattus norvegicus [9] = experiment: Conditioned avoidance responding in rat after subcutaneous administration (0.3 mg/kg); expressed as avoidance response/response failure; 3/41; type: functional, organism-based
Rattus norvegicus [10] = experiment: Conditioned avoidance responding in rat after subcutaneous administration (0.3 mg/kg); expressed as avoidance response/response failure; 9/55; type: functional, organism-based
Rattus norvegicus [11] = experiment: Conditioned avoidance responding in rat after subcutaneous administration (0.3 mg/kg); expressed as avoidance response/response failure; 16/1; type: functional, organism-based; how it was run: as §2
[12] = In vitro inhibition of [3H]Oxo-Mas binding to M2 and M4 receptors in rat brain homogenate.; remark: listed apart in the source
Rattus norvegicus [13] = experiment: Conditioned avoidance responding in rat after subcutaneous administration (3 mg/kg); expressed as avoidance response/response failure; 48/20; type: functional, organism-based; how it was run: as §2
Rattus norvegicus [14] = experiment: Conditioned avoidance responding in rat after subcutaneous administration (1 mg/kg); expressed as avoidance response/response failure; 18/21; type: functional, organism-based
Rattus norvegicus [15] = experiment: Conditioned avoidance responding in rat after subcutaneous administration (0.3 mg/kg); expressed as avoidance response/response failure; 29/19; type: functional, organism-based

| Compound | ED50 (Mus musculus [1]) [mg/kg] | ED50 (Mus musculus [2]) [mg/kg] | Activity (Rattus norvegicus [3]) [%] | ED50 (Rattus norvegicus [4]) [mg/kg] | ED50 (Mus musculus [5]) [mg/kg] | IC50 [6] [nM] | further results |
| --- | --- | --- | --- | --- | --- | --- | --- |
| CCCSc1nsnc1[C@H]1CN2CCC[C@H]1C2 | 2.21 | > 30 | 86 | > 3 | > 30 | 3.6 |  |
| CCCCSc1nsnc1C1CN2CC[C@H]1C2 (some centres not stated) |  |  | 0 | < 1 |  | 1.3 |  |
| CCCSc1nsnc1C1CN2CCC[C@H]1C2 (some centres not stated) | 0.056 |  |  | 0.056 |  | 1.4 | Activity (Rattus norvegicus [7]): 41% |
| O=C1CCCN1CC#CCN1CCCC1 [OXOTREMORINE] | 0.09 | 0.24 |  | 0.3 | 0.2 | 5 | Activity (Rattus norvegicus [8]): inactive |
| CCCCSc1nsnc1C1CN2CCC[C@@H]1C2 (some centres not stated) |  |  | 97 | > 3 |  | 6.1 |  |
| CCCCSc1nsnc1[C@@H]1CN2CCC[C@H]1C2 | 0.026 | > 3 |  | 0.018 | > 3 | 0.53 | Activity (Rattus norvegicus [7]): 8% |
| CCCCSc1nsnc1[C@@H]1CN2CCC[C@@H]1C2 |  |  | 86 | > 3 |  | 9.9 |  |
| CSc1nsnc1C1CN2CCC[C@H]1C2 (some centres not stated) | 0.2 |  |  | 0.14 |  | 2.9 |  |
| CCCSc1nsnc1[C@H]1CN2CCC[C@@H]1C2 | 0.021 | 2.2 | 31 | 0.013 | > 3 | 0.64 |  |
| CCCCSc1nsnc1C1CN2CCC1CC2 (configuration not stated) [VEDACLIDINE] |  |  | 18 | 0.1 |  | 2.2 |  |
| CCCCCSc1nsnc1C1CN2CCC[C@H]1C2 (some centres not stated) | 0.054 |  |  | 0.065 |  | 2.5 | Activity (Rattus norvegicus [9]): inactive |
| O=C(CCCN1CCC(O)(c2ccc(Cl)cc2)CC1)c1ccc(F)cc1 [HALOPERIDOL] | 0.08 |  |  | 0.11 |  |  | Activity (Rattus norvegicus [10]): inactive |
| CCSc1nsnc1C1CN2CCC[C@H]1C2 (some centres not stated) | 0.047 |  |  | 0.045 |  | 1.3 |  |
| CCCCSc1nsnc1[C@H]1CN2CCC[C@@H]1C2 | 0.012 | > 0.3 |  | 0.017 | > 0.3 | 0.5 | Activity (Rattus norvegicus [11]): Active |
| CCCCSc1nsnc1C1=CCCN(C)C1 |  |  | 57 | 2.8 |  |  | IC50 [12]: 1.3 nM |
| CCCCSc1nsnc1C1CN2CC[C@@H]1C2 (some centres not stated) |  |  | 100 | > 1 |  | 4.2 |  |
| CCCCSc1nsnc1[C@H]1CN2CCC[C@H]1C2 | > 1 | > 1 |  | > 3 | > 1 | 2.3 | Activity (Rattus norvegicus [13]): Weak activity |
| CCCSc1nsnc1[C@@H]1CN2CCC[C@@H]1C2 | 2.2 | > 30 | 51 | > 3 | > 30 | 13.3 |  |
| CC[C@@H]1C(=O)OC[C@@H]1Cc1cncn1C [PILOCARPINE] | 3.87 | > 10 |  | 4.5 | 4 | 67 | Activity (Rattus norvegicus [14]): Weak activity |
| CCCCCCSc1nsnc1C1CN2CCC[C@H]1C2 (some centres not stated) | 0.06 |  |  | 0.1 |  | 3.3 | Activity (Rattus norvegicus [15]): Weak activity |
| CCCCSc1nsnc1C1CN2CCC[C@H]1C2 (some centres not stated) | 0.045 |  |  | 0.007 |  | 0.47 | Activity (Rattus norvegicus [7]): 32% |
| CCCSc1nsnc1[C@@H]1CN2CCC[C@H]1C2 | 0.17 | 1.3 | 39 | 0.03 | > 3 | 0.65 |  |
